Experimental data from ChEMBL document CHEMBL5678817, “FTBMT, a Novel and Selective GPR52 Agonist, Demonstrates Antipsychotic-Like and Procognitive Effects in Rodents, Revealing a Potential Therapeutic Agent for Schizophrenia” (J Pharmacol Exp Ther, 2017).
Active and inactive are the calls of the source. No cut-off for these calls is given here.

How the values were obtained:
[1] = molecular target: Beta-1 adrenergic receptor (Homo sapiens) (UniProt P08588); experiment: Inhibition of Adrenergic beta1 receptor (unknown origin) at 10 uM relative to control
Summary of the method: (§1)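 Single-point screen at 10 μM across receptor, ion channel and enzyme binding or activity assays. Expressed as percent inhibition versus control; negative values denote stimulation.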

[2] = molecular target: Nitric oxide synthase 1 (Homo sapiens) (UniProt P29475); experiment: Inhibition of nNOS (unknown origin) at 10 uM relative to control
Summary of the method: (§2)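 Binding and enzyme panel run by an outside contractor against receptors, ion channels and enzymes. Each assay used a single 10 μM test concentration, and results are expressed as percent inhibition. A negative value means stimulation of receptor activity or activation of enzyme activity.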

[3] = molecular target: T1, GABA-A receptor; anion channel (Homo sapiens) (UniProt P14867+P47870+P18507+P28472+P48169+Q99928+Q9UN88+P34903+O00591+O14764+Q8N1C3+P18505+P78334+P47869+P31644+Q16445); experiment: Inhibition of GABAA receptor (unknown origin) at 10 uM in presence of flunitrazepam relative to control; assay type: protein-complex assay
Summary of the method: (§3)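 Part of a 98-target external biochemical selectivity panel that used radioligand/receptor binding-type assays. Compound tested once at 10 µM. Results are reported as % inhibition versus control; negative values mean stimulation of receptor activity.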

[4] = molecular target: Prostaglandin G/H synthase 1 (Homo sapiens) (UniProt P23219); experiment: Inhibition of COX-1 (unknown origin) at 10 uM relative to control; summary of the method: as §1
[5] = molecular target: Vasopressin V2 receptor (Homo sapiens) (UniProt P30518); experiment: Inhibition of Vasopressin V2 receptor (unknown origin) at 10 uM relative to control; summary of the method: as §2
Mus musculus [6] = experiment: Antipsychotic activity in C57BL/6N mouse assessed as increase in Egr-2 mRNA expression at 3 to 100 mg/kg, po measured for 1 hr by qPCR analysis; assay type: functional, organism-based; details: dose 3-100 mg/kg
Summary of the method: (§4)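 Mice dosed orally at 3–100 mg/kg or vehicle. Tissues taken 1 h post-dose, NAc shell and striatum dissected, frozen on dry ice. IEG mRNA quantified by qPCR (absolute or ΔΔCt); n = 5–6; mean ± SEM.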

[7] = molecular target: D(4) dopamine receptor (Homo sapiens) (UniProt P21917); experiment: Inhibition of Dopamine D4 receptor (unknown origin) at 10 uM relative to control; summary of the method: as §3
[8] = molecular target: Serotonin 3 (5-HT3) receptor (Homo sapiens) (UniProt P46098+A5X5Y0+O95264+Q70Z44+Q8WXA8); experiment: Inhibition of Serotonin 5-HT3 receptor (unknown origin) at 10 uM relative to control; assay type: protein-complex assay; summary of the method: as §3
Homo sapiens [9] = species on record: Homo sapiens; experiment: Inhibition of Glutamate receptor (unknown origin) at 10 uM relative to control; summary of the method: as §3
[10] = molecular target: G protein-coupled receptor 52 (Rattus norvegicus, UniProt A0A8I5ZQK1); experiment: Agonist activity at rat GPR52 expressed in CHO cells assessed as increase in intracellular cAMP level incubated for 30 mins by Alphascreen assay; assay type: cell-based
Summary of the method: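 CHO cells stably expressing human, mouse or rat GPR52, plus naïve CHO cells, at 10,000 cells/well. Stimulated in cAMP assay buffer for 30 min at 37 °C. Intracellular cAMP read by AlphaScreen.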

Mus musculus [11] = experiment: Pro-cognitive activity in C57BL/6N mouse assessed as increase in Egr-2 gene expression in hippocampus at 3 to 30 mg/kg, po […]; assay type: functional, organism-based; details: dose 3-30 mg/kg
[12] = molecular target: T1, GABA-A receptor; anion channel (Homo sapiens); experiment: Inhibition of GABAA receptor (unknown origin) at 10 uM relative to control; assay type: protein-complex assay; summary of the method: as §3
[13] = molecular target: Collagenase 3 (Homo sapiens) (UniProt P45452); experiment: Inhibition of MMP13 (unknown origin) at 10 uM relative to control
Summary of the method: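 Enzyme activity assays from the same 98-target biochemical panel. Single test concentration of 10 µM. Read-out is % inhibition of enzyme activity relative to control; negative percentages indicate activation of the enzyme.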

[14] = molecular target: Insulin receptor (Homo sapiens) (UniProt P06213); experiment: Inhibition of Insulin receptor (unknown origin) at 10 uM relative to control; summary of the method: as §3
Mus musculus [15] = experiment: Antipsychotic activity in C57BL/6N mouse assessed as increase in c-fos positive cells in nucleus accumbens at 30 mg/kg, po measured for 2 hrs by immunohistochemistry analysis; assay type: functional, organism-based
[16] = molecular target: Type-1 angiotensin II receptor (Homo sapiens) (UniProt P30556); experiment: Inhibition of AT1 receptor (unknown origin) at 10 uM relative to control; summary of the method: as §1
Homo sapiens [17] = species on record: Homo sapiens; experiment: Inhibition of Nicotinic acetylcholine receptor (unknown origin) at 10 uM relative to control; summary of the method: as §3
Mus musculus [18] = experiment: Antipsychotic activity in C57BL/6N mouse assessed as increase in c-fos mRNA expression at 3 to 100 mg/kg, po measured for 1 hr by qPCR analysis; assay type: functional, organism-based; details: dose 3-100 mg/kg; summary of the method: as §4
[19] = molecular target: Cholecystokinin receptor type A (Homo sapiens) (UniProt P32238); experiment: Inhibition of CCK1 receptor (unknown origin) at 10 uM relative to control; summary of the method: as §1
Rattus norvegicus [20] = experiment: Pro-cognitive activity in Long-Evans rat assessed as increase in exploration time for novel object at 3 to 10 mg/kg, po measured after 3 mins by NORT test; assay type: functional, organism-based; details: dose 3-10 mg/kg
Summary of the method: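 Male Long-Evans rats (7 weeks) were habituated to a 40 × 40 × 50 cm box for 10 min. The acquisition trial was 3 min with two identical objects. Oral dosing at 3 or 10 mg/kg followed immediately after acquisition. The 3-min retention trial, with one familiar and one novel object, ran 48 h later. Exploration was hand-scored by a blinded scorer, and NDI = novel/total × 100. n = 10.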

[21] = molecular target: Cholinesterase (Homo sapiens) (UniProt P06276); experiment: Inhibition of Choline esterase (unknown origin) at 10 uM relative to control
Summary of the method: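 Enzyme assay run by an outside lab as part of a 98-target screen of receptors, ion channels and enzymes. Single test concentration of 10 μM; read-out is percent inhibition of enzyme activity versus control, with negative values meaning activation.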

[22] = molecular target: B1 bradykinin receptor (Homo sapiens) (UniProt P46663); experiment: Inhibition of Bradykinin B1 receptor (unknown origin) at 10 uM relative to control; summary of the method: as §1
Homo sapiens [23] = species on record: Homo sapiens; experiment: Inhibition of Glutamate kainate receptor (unknown origin) at 10 uM relative to control; summary of the method: as §3
Mus musculus [24] = experiment: Antipsychotic activity in C57BL/6N mouse assessed as increase in c-fos positive cells in dorsolateral striatum at 30 mg/kg, po measured for 2 hrs by immunohistochemistry analysis; assay type: functional, organism-based
[25] = molecular target: Nitric oxide synthase, inducible (Homo sapiens) (UniProt P35228); experiment: Inhibition of iNOS (unknown origin) at 10 uM relative to control; summary of the method: as §2
Rattus norvegicus [26] = experiment: Pro-cognitive activity in Long-Evans rat at10 mg/kg, po measured after 1 hr by radial arm maze test; assay type: functional, organism-based; details: dose 10.0 mg/kg
Summary of the method: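 Male Long-Evans rats (9 weeks) were trained on the radial arm maze until they made fewer than two errors on two consecutive days. Errors were re-entries into arms or uneaten pellets, within 5 min. Oral 10 mg/kg or vehicle was given 1 h pretest, and MK-801 0.08 mg/kg s.c. or saline 30 min pretest. Scoring was blinded. n = 8–14.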

Homo sapiens [27] = species on record: Homo sapiens; experiment: Inhibition of Calcium channel N-type (unknown origin) at 10 uM relative to control; summary of the method: as §1

Prostaglandin G/H synthase 1 (Homo sapiens), sequence (P23219 whole entry): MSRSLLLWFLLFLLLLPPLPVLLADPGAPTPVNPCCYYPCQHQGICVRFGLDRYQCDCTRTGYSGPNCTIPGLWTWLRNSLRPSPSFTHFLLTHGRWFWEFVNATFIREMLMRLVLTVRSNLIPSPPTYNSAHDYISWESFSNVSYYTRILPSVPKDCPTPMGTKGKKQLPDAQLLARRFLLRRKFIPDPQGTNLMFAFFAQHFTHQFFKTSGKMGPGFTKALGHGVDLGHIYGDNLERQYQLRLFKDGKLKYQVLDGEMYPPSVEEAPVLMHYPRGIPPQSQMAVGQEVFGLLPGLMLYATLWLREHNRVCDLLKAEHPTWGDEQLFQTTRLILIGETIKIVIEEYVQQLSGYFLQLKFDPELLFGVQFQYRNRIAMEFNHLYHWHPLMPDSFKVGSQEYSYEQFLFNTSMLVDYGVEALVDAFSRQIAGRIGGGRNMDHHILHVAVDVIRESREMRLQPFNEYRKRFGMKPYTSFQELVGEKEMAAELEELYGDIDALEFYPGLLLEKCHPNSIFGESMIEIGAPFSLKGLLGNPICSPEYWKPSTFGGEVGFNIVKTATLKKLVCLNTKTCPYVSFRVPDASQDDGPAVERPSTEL
Nitric oxide synthase, inducible (Homo sapiens), sequence (P35228 whole entry): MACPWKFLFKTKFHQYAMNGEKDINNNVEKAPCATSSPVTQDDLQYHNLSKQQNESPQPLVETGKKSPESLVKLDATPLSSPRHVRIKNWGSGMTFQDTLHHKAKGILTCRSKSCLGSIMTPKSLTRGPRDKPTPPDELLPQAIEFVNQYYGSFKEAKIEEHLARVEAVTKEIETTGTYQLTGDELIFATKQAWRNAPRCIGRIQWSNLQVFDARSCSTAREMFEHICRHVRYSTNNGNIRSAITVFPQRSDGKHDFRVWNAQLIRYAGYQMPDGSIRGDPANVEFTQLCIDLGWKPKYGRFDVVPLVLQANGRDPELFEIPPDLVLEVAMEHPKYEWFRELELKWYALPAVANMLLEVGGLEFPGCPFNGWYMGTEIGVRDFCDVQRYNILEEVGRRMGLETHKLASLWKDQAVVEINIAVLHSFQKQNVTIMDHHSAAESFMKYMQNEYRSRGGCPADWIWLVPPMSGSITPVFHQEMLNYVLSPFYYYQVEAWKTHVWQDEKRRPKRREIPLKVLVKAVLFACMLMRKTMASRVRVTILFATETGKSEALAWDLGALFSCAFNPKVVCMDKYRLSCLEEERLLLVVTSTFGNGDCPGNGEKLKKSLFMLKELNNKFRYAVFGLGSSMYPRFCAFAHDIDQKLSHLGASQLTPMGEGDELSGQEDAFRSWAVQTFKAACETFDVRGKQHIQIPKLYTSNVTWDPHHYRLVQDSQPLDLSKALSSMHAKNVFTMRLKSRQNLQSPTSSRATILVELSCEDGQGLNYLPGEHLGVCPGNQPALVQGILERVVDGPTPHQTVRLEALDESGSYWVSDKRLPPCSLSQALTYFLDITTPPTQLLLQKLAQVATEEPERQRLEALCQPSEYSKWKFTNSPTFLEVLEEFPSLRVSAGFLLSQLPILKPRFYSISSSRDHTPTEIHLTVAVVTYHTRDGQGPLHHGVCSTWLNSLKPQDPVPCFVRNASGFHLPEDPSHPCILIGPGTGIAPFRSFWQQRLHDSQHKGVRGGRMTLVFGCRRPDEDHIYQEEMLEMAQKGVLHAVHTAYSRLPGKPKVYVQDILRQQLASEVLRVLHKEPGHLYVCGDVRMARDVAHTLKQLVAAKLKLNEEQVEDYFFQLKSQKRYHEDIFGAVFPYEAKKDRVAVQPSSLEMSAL
Type-1 angiotensin II receptor (Homo sapiens), sequence (P30556 whole entry): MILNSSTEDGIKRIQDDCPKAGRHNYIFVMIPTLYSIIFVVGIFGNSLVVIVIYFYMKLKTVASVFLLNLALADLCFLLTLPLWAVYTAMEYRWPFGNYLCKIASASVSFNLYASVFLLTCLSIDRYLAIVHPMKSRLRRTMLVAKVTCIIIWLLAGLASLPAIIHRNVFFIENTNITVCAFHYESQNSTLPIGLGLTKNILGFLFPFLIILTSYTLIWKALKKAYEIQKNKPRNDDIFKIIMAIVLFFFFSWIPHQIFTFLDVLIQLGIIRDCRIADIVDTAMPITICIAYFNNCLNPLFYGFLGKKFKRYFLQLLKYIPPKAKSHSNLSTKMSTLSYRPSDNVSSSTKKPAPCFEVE
B1 bradykinin receptor (Homo sapiens), sequence (P46663 whole entry): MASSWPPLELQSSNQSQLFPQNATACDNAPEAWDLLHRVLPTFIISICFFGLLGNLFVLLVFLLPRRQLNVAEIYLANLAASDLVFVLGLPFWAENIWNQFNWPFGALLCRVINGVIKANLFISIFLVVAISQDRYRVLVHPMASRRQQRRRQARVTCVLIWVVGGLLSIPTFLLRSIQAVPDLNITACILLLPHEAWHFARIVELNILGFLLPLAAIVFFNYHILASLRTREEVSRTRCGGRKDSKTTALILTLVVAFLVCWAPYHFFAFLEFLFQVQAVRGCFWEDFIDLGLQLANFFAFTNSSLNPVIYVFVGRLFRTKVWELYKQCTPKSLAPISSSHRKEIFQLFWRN
Cholecystokinin receptor type A (Homo sapiens), sequence (P32238 whole entry): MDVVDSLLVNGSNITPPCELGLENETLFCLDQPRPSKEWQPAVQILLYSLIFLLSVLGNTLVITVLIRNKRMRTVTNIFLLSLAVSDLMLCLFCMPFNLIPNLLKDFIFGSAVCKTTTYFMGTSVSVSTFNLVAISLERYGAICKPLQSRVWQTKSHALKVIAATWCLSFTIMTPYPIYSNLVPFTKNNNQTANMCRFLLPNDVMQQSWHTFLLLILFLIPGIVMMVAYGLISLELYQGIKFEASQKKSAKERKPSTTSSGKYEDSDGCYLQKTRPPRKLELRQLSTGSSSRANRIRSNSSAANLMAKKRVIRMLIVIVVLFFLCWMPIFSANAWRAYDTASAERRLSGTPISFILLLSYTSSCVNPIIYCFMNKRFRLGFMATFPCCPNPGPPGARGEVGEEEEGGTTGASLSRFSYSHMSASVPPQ
Vasopressin V2 receptor (Homo sapiens), sequence (P30518 whole entry): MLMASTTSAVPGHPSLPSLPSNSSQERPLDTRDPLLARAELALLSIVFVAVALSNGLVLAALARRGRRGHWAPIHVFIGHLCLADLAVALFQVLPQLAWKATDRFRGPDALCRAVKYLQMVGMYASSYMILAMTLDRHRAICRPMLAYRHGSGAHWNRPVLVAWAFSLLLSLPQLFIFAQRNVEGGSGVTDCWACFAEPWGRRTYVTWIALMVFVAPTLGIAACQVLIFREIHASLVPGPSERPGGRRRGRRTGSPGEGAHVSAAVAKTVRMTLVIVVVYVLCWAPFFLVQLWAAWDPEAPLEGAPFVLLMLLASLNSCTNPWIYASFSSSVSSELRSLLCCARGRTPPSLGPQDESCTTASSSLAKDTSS
G protein-coupled receptor 52, sequence (A0A8I5ZQK1 whole entry): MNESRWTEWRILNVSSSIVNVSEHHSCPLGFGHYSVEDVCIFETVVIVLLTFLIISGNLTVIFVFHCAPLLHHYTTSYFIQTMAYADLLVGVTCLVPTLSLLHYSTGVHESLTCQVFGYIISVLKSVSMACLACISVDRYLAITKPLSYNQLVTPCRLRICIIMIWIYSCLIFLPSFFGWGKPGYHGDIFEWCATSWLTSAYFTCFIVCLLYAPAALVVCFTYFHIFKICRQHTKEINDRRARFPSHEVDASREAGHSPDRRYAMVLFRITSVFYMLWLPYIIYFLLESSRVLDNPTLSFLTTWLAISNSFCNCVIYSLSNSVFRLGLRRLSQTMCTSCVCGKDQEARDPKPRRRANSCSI
Cholinesterase (Homo sapiens), sequence (P06276 whole entry): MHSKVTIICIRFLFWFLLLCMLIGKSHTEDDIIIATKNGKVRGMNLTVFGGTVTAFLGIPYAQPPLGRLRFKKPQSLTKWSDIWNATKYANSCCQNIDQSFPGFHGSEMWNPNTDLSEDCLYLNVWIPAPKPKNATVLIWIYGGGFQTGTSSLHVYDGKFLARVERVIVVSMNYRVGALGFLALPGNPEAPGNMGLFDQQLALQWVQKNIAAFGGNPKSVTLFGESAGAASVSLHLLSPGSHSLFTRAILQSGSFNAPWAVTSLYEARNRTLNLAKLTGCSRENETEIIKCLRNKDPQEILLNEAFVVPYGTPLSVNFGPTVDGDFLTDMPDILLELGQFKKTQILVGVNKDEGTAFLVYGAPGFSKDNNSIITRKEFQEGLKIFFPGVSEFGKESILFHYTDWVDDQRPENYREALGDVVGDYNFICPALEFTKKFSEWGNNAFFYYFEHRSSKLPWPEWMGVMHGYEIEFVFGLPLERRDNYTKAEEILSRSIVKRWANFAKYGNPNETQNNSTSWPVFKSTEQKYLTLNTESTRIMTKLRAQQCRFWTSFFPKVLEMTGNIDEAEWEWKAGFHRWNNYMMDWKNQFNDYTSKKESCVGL
Beta-1 adrenergic receptor (Homo sapiens), sequence (P08588 whole entry, looked up): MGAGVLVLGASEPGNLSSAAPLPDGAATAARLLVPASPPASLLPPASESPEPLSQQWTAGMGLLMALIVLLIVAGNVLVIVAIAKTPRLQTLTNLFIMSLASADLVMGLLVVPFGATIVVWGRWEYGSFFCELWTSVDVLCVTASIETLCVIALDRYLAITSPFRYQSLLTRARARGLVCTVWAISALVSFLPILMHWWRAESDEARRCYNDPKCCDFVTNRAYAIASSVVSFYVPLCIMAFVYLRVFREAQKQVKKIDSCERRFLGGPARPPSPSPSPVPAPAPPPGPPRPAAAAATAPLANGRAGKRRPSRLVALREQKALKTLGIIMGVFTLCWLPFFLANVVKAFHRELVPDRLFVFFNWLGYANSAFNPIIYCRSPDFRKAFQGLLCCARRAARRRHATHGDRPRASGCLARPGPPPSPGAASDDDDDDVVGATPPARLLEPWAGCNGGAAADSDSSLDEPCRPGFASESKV

Work on Cc1cc(-n2nc(Cc3cc(F)cc(C(F)(F)F)c3)nc2C)ccc1C(N)=O [TP-024] yielded an inhibition [1] of -1%, an inhibition [2] of 11% and an inhibition [3] of 6%. The inhibition [4] was -1%, the inhibition [5] was -1% and the Activity (Mus musculus [6]) was “Active”. For the same compound, the inhibition [7] was 3%, the inhibition [8] was 10% and the inhibition (Homo sapiens [9]) was 2%. The EC50 [10] was 135 nM, the Activity (Mus musculus [11]) was “Active” and the inhibition [12] was 2%. For the same compound, the inhibition [13] was 1%, the inhibition [14] was -9% and the Activity (Mus musculus [15]) was “Active”. The inhibition [16] was 9%, the inhibition (Homo sapiens [17]) was -2% and the Activity (Mus musculus [18]) was “Active”. The inhibition [19] was 6%, the Activity (Rattus norvegicus [20]) was “Active” and the inhibition [21] was 18%. The inhibition [22] was -5%, the inhibition (Homo sapiens [23]) was 2% and the Activity (Mus musculus [24]) was “inactive”. The inhibition [25] was 7%, the Activity (Rattus norvegicus [26]) was “Active” and the inhibition (Homo sapiens [27]) was -9%.
